# Laboratory results published in paper PMC2864424 (Current Chemical Genomics, 2010).
# Like-named read-outs stand apart in the source and are kept apart here.
# T1: OATP1B1 (Homo sapiens, UniProt Q9Y6L6)
# T1 sequence (Q9Y6L6 1-691): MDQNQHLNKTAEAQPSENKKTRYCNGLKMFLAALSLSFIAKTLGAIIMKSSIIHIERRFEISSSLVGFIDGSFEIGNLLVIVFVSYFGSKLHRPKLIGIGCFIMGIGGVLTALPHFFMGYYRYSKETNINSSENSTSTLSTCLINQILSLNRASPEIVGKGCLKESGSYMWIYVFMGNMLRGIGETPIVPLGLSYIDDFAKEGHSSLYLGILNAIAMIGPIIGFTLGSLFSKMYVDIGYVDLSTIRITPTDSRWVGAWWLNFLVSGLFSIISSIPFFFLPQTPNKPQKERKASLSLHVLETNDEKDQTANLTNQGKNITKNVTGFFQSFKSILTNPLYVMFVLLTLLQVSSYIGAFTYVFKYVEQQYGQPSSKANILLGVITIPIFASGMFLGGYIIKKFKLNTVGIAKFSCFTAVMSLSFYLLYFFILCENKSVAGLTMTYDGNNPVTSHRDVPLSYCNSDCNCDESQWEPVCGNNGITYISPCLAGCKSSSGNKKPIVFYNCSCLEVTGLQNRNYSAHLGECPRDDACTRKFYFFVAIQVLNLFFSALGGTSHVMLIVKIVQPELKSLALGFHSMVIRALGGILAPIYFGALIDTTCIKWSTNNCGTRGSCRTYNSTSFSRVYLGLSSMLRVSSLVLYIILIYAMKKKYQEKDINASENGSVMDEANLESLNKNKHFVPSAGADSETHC
# T2: OATP1B3 (Homo sapiens, UniProt Q9NPD5)
# T2 sequence (Q9NPD5 1-702): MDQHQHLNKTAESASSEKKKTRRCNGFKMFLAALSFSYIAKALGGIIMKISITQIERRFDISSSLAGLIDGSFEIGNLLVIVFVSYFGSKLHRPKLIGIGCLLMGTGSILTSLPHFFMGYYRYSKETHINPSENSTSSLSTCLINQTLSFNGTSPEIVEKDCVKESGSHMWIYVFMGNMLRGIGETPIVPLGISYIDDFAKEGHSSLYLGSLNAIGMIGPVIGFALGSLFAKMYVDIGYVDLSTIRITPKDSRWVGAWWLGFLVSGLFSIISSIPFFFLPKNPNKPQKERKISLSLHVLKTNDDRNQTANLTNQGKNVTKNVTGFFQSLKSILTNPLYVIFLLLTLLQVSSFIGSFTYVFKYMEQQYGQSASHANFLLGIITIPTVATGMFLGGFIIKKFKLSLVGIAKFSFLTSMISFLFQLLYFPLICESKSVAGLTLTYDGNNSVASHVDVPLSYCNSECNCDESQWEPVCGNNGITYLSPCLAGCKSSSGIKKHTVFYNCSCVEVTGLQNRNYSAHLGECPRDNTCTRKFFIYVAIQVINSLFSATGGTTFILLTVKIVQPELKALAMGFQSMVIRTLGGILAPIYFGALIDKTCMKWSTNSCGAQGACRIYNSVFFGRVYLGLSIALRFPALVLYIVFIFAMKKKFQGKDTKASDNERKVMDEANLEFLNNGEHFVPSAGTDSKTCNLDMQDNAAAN
# Experiments:
# [1] = test system: OATP1B1 and OATP1B3 (not distinguished); assay type: cell-based, human; conditions: human, CHO cells stably expressing OATP1B1 or OATP1B3, pH 7.4, probe FMTX, 5 µM
# [2] = target: T1, OATP1B1; assay type: cell-based; conditions: for preferential / selective inhibition of OATP1B1-mediated FMTX transport: compared with OATP1B3
# [3] = target: T2, OATP1B3; assay type: cell-based; conditions: for preferential inhibition of OATP1B3-mediated FMTX transport: compared with OATP1B1
# [4] = test system: OATP1B1 and OATP1B3; assay type: cell-based, human; conditions: primary screen of FMTX uptake by OATP1B1 or OATP1B3
# [5] = test system: OATP1B1; conditions: read-out: IC50, inhibition of Ro 48-5033 uptake, OATP1B1; ref Treiber et al. 5; cited from earlier work
# [6] = test system: OATP1B3; conditions: read-out: Ki, inhibition of fexofenadine transport, OATP1B3; cited from earlier work
# [7] = test system: OATP1B3; conditions: read-out: IC50, inhibition of Ro 48-5033 uptake, OATP1B3; ref Treiber et al. 5; cited from earlier work
# [8] = test system: OATP1B3; conditions: read-out: IC50, inhibition of bosentan transport, OATP1B3; ref Treiber et al. 5; cited from earlier work
# [9] = test system: OATP1B1; conditions: read-out: Ki, inhibition of fexofenadine transport, OATP1B1; cited from earlier work
# [10] = test system: OATP1B3; conditions: read-out: Ki, inhibition of BSP transport, OATP1B3; cited from earlier work
# [11] = test system: OATP1B1; conditions: read-out: IC50, inhibition of bosentan transport, OATP1B1; ref Treiber et al. 5; cited from earlier work
# [12] = test system: OATP1B1; conditions: read-out: Ki, inhibition of BSP transport, OATP1B1; cited from earlier work
# [13] = target: T1, OATP1B1; assay type: cell-based; conditions: 24-well plates
# [14] = target: T2, OATP1B3; assay type: cell-based
# In short: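 Stably transfected CHO cells were grown at 37 °C, 5% CO2 in DMEM with 10% FBS, L-proline and 500 μg/ml G-418, passaged twice weekly and used up to passage 55. Cells were washed with 37 °C uptake buffer (pH 7.4) and incubated with fluorescent compound at 37 °C. Cells were then washed four times with ice-cold buffer and lysed in 1% Triton X-100. Fluorescence was read at 485/528 nm, with Vmax expressed per mg protein per min.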
# [15] = test system: OATP1B1; conditions: read-out: Ki, inhibition of OATP1B1-mediated pitavastatin uptake; cited from earlier work
# [16] = test system: wild-type CHO cells; experiment: FMTX uptake into wild-type CHO cells, 96-well plates; assay type: cell-based, Chinese Hamster; conditions: 5 μM FMTX, 30 min, room temperature
# In short: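 Cells were washed three times with room-temperature buffer and given 5 µM FMTX for 30 min at room temperature. They were then washed four times and lysed in 1% Triton X-100 in PBS. Fluorescence was read at ex 485/em 528 nm.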
# [17] = test system: OATP2B1; conditions: cited from earlier work
# [18] = substrate: O=C1OC2(c3ccc(O)cc3Oc3cc(O)ccc32)c2ccccc21; assay type: cell-based, human; conditions: other: 37 °C, 2 min, 24-well plates, net uptake
# [19] = 5 μM FMTX, 30 min, room temperature, 96-well plates
# [20] = 5 μM FMTX, 30 min, room temperature, 96-well plates, no inhibitor
molecule,measurement,setting,value
O=c1[nH]c(=O)n([C@H]2C[C@H](O)[C@@H](CO)O2)cc1C(F)(F)F [Trifluridine],IC50 at 30 min,[1],> 100 µM
CCOC(=O)c1cncn1[C@H](C)c1ccccc1 [Etomidate],IC50 at 30 min,[1],> 100 µM
Cc1ncc([N+](=O)[O-])n1CCO [Metronidazole],IC50 at 30 min,[1],> 100 µM
Bromocryptine,preferential / selective inhibition of OATP1B1-mediated FMTX transport,[2],preferentially inhibited OATP1B1
CCOC(=O)Nc1ccc2c(c1)N(C(=O)CCN1CCOCC1)c1ccccc1S2 [Moricizine],preferential inhibition of OATP1B3-mediated FMTX transport,[3],preferentially inhibited OATP1B3
CC(C)(C)NC(=O)[C@@H]1C[C@@H]2CCCC[C@@H]2CN1C[C@@H](O)[C@H](Cc1ccccc1)NC(=O)[C@H](CC(N)=O)NC(=O)c1ccc2ccccc2n1 [saquinavir],Prestwick library screening result,[4],strongest inhibitors
CO[C@H]1/C=C/O[C@@]2(C)Oc3c(C)c(O)c4c(O)c(c(/C=N/N5CCN(C)CC5)c(O)c4c3C2=O)NC(=O)/C(C)=C\C=C\[C@H](C)[C@H](O)[C@@H](C)[C@@H](O)[C@@H](C)[C@H](OC(C)=O)[C@@H]1C [Rifampicin],IC50,[5],~50 µM
same,Ki,[6],1.5 µM
same,IC50,[7],0.8 µM
same,IC50,[8],1.6 µM
same,Ki,[9],0.5 µM
same,IC50 at 30 min,[1],1.3 to 1.5 µM
same,Prestwick library screening result,[4],strongest inhibitors
same,Ki,[10],5 µM
same,IC50,[11],3.2 µM
same,Ki,[12],17 µM
O=C1OC2(c3ccc(O)cc3Oc3cc(O)ccc32)c2ccccc21 [fluorescein],transported by OATP1B1,"[13]; 1 µM, 30 min",transported
same,Km at 2 min,"[14]; human, CHO cells stably expressing OATP1B3, pH 7.4",82 ± 10 µM
CC(C)C[C@H]1C(=O)N2CCC[C@H]2[C@]2(O)O[C@](NC(=O)[C@@H]3C=C4c5cccc6[nH]cc(c56)C[C@H]4N(C)C3)(C(C)C)C(=O)N12 [Ergocryptine],preferential / selective inhibition of OATP1B1-mediated FMTX transport,[2],preferentially inhibited OATP1B1
CN(Cc1cnc2nc(N)nc(N)c2n1)c1ccc(C(=O)N[C@@H](CCC(=O)O)C(=O)O)cc1 [methotrexate],Ki,[15],> 300 µM
same,"inhibition at 30 min, 100 µM",[1],30%
fluorescein-methotrexate [FMTX],transported by OATP1B1,"[13]; 1 µM, 30 min",transported
same,"uptake signal, OATP1B1","[13]; 1 µM, 30 min, versus wild-type CHO",about 3 fold
same,"Vmax, OATP1B1","[13]; 37 °C, 2 min",961 ± 198 fluorescent units/mg protein * min
same,Km,"[13]; read-out: apparent Km, OATP1B1, 37 °C, 2 min, net uptake",3.8 ± 0.7 µM
same,"uptake signal, OATP1B3","[14]; 1 µM, 30 min, 24-well plates, versus wild-type CHO",about 4.5 fold
same,"Vmax, OATP1B3","[14]; 37 °C, 2 min, 24-well plates",4772 ± 709 fluorescent units/mg protein * min
same,fold higher transport efficiency of OATP1B3 than OATP1B1,[14]; Vmax/Km compared,2–3 fold
same,Km,"[14]; read-out: apparent Km, OATP1B3, 37 °C, 2 min, 24-well plates, net uptake",7.9 ± 2 µM
same,"typical uptake, wild-type CHO cells",[16],"4,400 ± 80 fluorescent units"
same,"typical uptake, OATP1B1-expressing cells",[2]; [19],"15,060 ± 1,540 fluorescent units"
same,"signal-to-basal ratio of uptake, OATP1B1",[2]; [20],3.4
same,"typical uptake, OATP1B3-expressing cells",[3]; [19],"33,880 ± 3,645 fluorescent units"
same,"signal-to-basal ratio of uptake, OATP1B3",[3]; [20],7.7
CCN1C[C@]2(COC)[C@H](O)C[C@H](OC)[C@@]34[C@@H]5C[C@@]6(O)[C@H](OC(=O)c7ccccc7)[C@@H]5[C@@](OC(C)=O)([C@@H]([C@H](OC)[C@H]23)[C@@H]14)[C@@H](O)[C@@H]6OC [Aconitine],IC50 at 30 min,[1],> 100 µM
O=C(O)c1cccnc1Nc1cccc(C(F)(F)F)c1 [Niflumic acid],preferential / selective inhibition of OATP1B1-mediated FMTX transport,[2],preferentially inhibited OATP1B1
Alexa Fluor® 488 methotrexate [AMTX],substrate of OATP1B3,"[14]; 1 µM, 30 min, 24-well plates",not transported
C[C@H]1C[C@H]2[C@@H]3CCC4=CC(=O)C=C[C@]4(C)[C@@]3(Cl)[C@@H](O)C[C@]2(C)[C@@]1(O)C(=O)CO [Beclomethasone],selectivity for OATP1B3 over OATP1B1,[3]; FMTX uptake IC50 values,about 5 fold
same,preferential inhibition of OATP1B3-mediated FMTX transport,[3],preferential inhibitors
same,preferential inhibition of OATP1B3-mediated FMTX transport,[3]; listed as beclamethasone,preferentially inhibited OATP1B3
O=C(COc1ccc(Cl)cc1)N1CCN(Cc2ccc3c(c2)OCO3)CC1 [Fipexide],preferential / selective inhibition of OATP1B1-mediated FMTX transport,[2],preferentially inhibited OATP1B1
CCOc1cc(CC(=O)N[C@@H](CC(C)C)c2ccccc2N2CCCCC2)ccc1C(=O)O [Repaglinide],preferential / selective inhibition of OATP1B1-mediated FMTX transport,[2],preferentially inhibited OATP1B1
CC(=O)[C@H]1CC[C@H]2[C@@H]3CCC4=CC(=O)CC[C@]4(C)[C@H]3CC[C@]12C [progesterone],effect on OATP2B1-mediated estrone-3-sulfate uptake,[17],stimulate
same,IC50,[2],5.4 ± 1.9 µM
same,effect on OATP1B1-mediated FMTX uptake,[2]; [19],inhibited
same,EC50,[3],0.2 µM
same,effect on OATP1B3-mediated FMTX uptake,[3]; [19],stimulated
OATP1B1 (Homo sapiens) (protein) MDQNQHLNKTAEAQPSENKKTRYCNGLKMFLAALSLSFIAKTLGAIIMKSSIIHIERRFEISSSLVGFIDGSFEIGNLLVIVFVSYFGSKLHRPKLIGIGCFIMGIGGVLTALPHFFMGYYRYSKETNINSSENSTSTLSTCLINQILSLNRASPEIVGKGCLKESGSYMWIYVFMGNMLRGIGETPIVPLGLSYIDDFAKEGHSSLYLGILNAIAMIGPIIGFTLGSLFSKMYVDIGYVDLSTIRITPTDSRWVGAWWLNFLVSGLFSIISSIPFFFLPQTPNKPQKERKASLSLHVLETNDEKDQTANLTNQGKNITKNVTGFFQSFKSILTNPLYVMFVLLTLLQVSSYIGAFTYVFKYVEQQYGQPSSKANILLGVITIPIFASGMFLGGYIIKKFKLNTVGIAKFSCFTAVMSLSFYLLYFFILCENKSVAGLTMTYDGNNPVTSHRDVPLSYCNSDCNCDESQWEPVCGNNGITYISPCLAGCKSSSGNKKPIVFYNCSCLEVTGLQNRNYSAHLGECPRDDACTRKFYFFVAIQVLNLFFSALGGTSHVMLIVKIVQPELKSLALGFHSMVIRALGGILAPIYFGALIDTTCIKWSTNNCGTRGSCRTYNSTSFSRVYLGLSSMLRVSSLVLYIILIYAMKKKYQEKDINASENGSVMDEANLESLNKNKHFVPSAGADSETHC,Km,[18],38 ± 5 µM
